Screens (PubChem BioAssay)
Most compounds without a hit are left out; they make up all but 0.98% or so of the library.
ERAP1 inh: inhibitors of human ERAP1 aminopeptidase | Q9NZ08 | recombinant ERAP1, Leu-AMC fluorescence, 60 min | inhibition, % at 10.7 µM | actives 0.15% (n = 340,000) | AID 652197;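 active = mean replicate inhibition of at least 30%, or all replicates individually reaching that 30% level; inactive = mean below 30% and not every replicate reaching it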;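 note: 0% = neutral control wells and 100% = L-leucinethiol positive control wells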
PGC1a acetyl inh: PGC1a acetylation modulation, inhibitor mode; U2OS PGC1a acetylation, AlphaScreen anti-acetyl-lysine; with virally co-expressed GCN5 acetyltransferase; inhibition, % at 15.6 µM; actives 0.17% (n = 350,000); AID 651687;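 active = every replicate shows inhibition of at least 40%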;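 note: 0% = neutral control wells and 100% = positive control wells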
Statin myotox sup: protects C2C12 myotubes from simvastatin toxicity. rescue of ATP level, % at 7.49 µM. AID 602340. ATP luminescence, 48 h; scaled: DMSO 0, geranylgeraniol control 100. actives 0.78% (n = 330,000);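 active = mean ATP rescue above about 67%, or every replicate alone reaching that limit, limit read from the data, passing the limit was not always enough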;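 note: myotubes were challenged with 10 µM simvastatin during compound exposure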
S100A4 inh HTS: blocks human S100A4 binding to myosin IIA peptide; actives 0.14% (n = 360,000); inhibition, % at 10.7 µM; P26447; S100A4/TAMRA-MyoIIA peptide fluorescence polarization;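 active = mean inhibition of at least 70% across replicates, with every replicate also reaching that level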
Target sequence (P26447 whole entry, looked up): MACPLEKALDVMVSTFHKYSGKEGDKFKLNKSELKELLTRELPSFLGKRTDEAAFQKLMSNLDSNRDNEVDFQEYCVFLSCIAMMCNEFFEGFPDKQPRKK
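Material: human S100A4 monomer with TAMRA-labelled myosin IIA peptide; buffer or medium: HEPES pH 7.2 with CaCl2, KCl, NaCl, DTT, Triton; compound dosing: one concentration per compound; schedule: 5 min incubation before reading; benchmarks: neutral control DMSO, positive control TFP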
Rtt109 HAT inh: C. albicans Rtt109 histone acetyltransferase inhibition | Q5AAJ8 | purified Rtt109/Vps75, ThioGlo CoA-SH fluorescence, 4 h | inhibition, % at 34.9 µM | actives 0.16% (n = 330,000);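 active = inhibition of at least 50% in every replicate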
Target sequence (Q5AAJ8 whole entry, looked up): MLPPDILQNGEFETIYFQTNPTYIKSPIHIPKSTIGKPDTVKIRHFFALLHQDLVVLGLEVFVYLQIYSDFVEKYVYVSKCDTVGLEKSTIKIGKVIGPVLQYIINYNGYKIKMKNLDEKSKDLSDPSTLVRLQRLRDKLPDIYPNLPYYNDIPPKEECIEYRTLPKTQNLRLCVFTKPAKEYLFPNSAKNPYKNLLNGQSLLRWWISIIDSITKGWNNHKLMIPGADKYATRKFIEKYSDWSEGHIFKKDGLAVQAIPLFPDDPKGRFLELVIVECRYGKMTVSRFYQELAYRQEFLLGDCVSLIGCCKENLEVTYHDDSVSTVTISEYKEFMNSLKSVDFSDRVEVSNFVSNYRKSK
Numbers without * were called inactive; ? = inconclusive; nt = not tested or not shown; + = active, no number.

SMILES | ERAP1 inh | PGC1a acetyl inh | Statin myotox sup | S100A4 inh HTS | Rtt109 HAT inh
CC(C)[C@H](N)c1nnc(SCC(=O)c2ccc(Cl)cc2)o1 | nt | -4.5 | 0.6 | nt | -8.7
Cc1ccc(O)c(C2=NNC(c3ccc(Cl)cc3)C2)c1 (stereo not drawn) | -0.7 | -0.3 | nt | 0.5 | -1.3
CCN1CCN(c2nc3sc4c(c3c3ncnn23)CC(C)CC4)CC1 (stereo not drawn) | nt | 6.1 | 126.2* | nt | 25.2
O=C(O)[C@H]1[C@H](CO)[C@H]2Cn3c(ccc(/C=C/c4ccccc4)c3=O)[C@H]2N1C(=O)C1CCCC1 | 2.1 | 32.4 | nt | -5.2 | nt
O=C(Nc1ccccc1Cl)c1cc(S(=O)(=O)N2CCCCC2)ccc1N1CCOCC1 | nt | -0.2 | 7.5 | nt | 60.0*
Cc1ccc(N2CC(C(=O)NC3=NCCS3)CC2=O)cc1C (stereo not drawn) | nt | 10.1 | 13.0 | nt | -2.9
C[C@@H]1CN([C@@H](C)CO)C(=O)Cc2cc(NC(=O)CCCCCC(=O)Nc3ccccc3N)ccc2O[C@@H]1CN(C)Cc1ccc(C(F)(F)F)cc1 | 0.4 | -0.4 | -16.9 | -23.2 | nt
O=c1cc(-c2ccc(O)cc2)oc2ccccc12 | 3.0 | -9.2 | 24.2 | 0.3 | -8.7
C[C@H](CO)N1C[C@H](C)[C@@H](CN(C)C(=O)Nc2ccc(F)cc2)OCCCC[C@H](C)Oc2ccc(N(C)C)cc2C1=O | -2.8 | -0.1 | -6.1 | 4.6 | nt
Cc1ccc(S(=O)(=O)N(C)C[C@@H]2Oc3ccc(NC(=O)NC(C)C)cc3C(=O)N([C@H](C)CO)C[C@@H]2C)cc1 | nt | -11.0 | -23.1 | nt | nt
CS(=O)(=O)Nc1ccc2c(c1)[C@H]1C[C@H](CC(=O)NCc3ccc(-c4ccccc4)cc3)O[C@@H](CO)[C@H]1O2 | nt | 2.3 | 15.7 | nt | nt
O=C(Nc1ccccc1)N1CCCCN2[C@@H](CO)[C@H](c3ccc(C#Cc4ccccn4)cc3)[C@@H]2C1 | 3.0 | -8.3 | nt | 27.1 | nt
CCN(C[C@H]1[C@@H](c2ccc(-c3ccccc3F)cc2)[C@@H](CO)N1C(C)=O)C(C)=O | -3.7 | nt | nt | 7.2 | nt
CCC(=O)N1CCC2(CC1)CN(S(=O)(=O)c1ccccc1)[C@H](CO)c1[nH]c3cc(OC)ccc3c12 | -3.1 | 1.9 | nt | -3.8 | nt
CCc1ccc(NC(=O)CSc2nc3ccsc3c(=O)n2CCC(=O)O)cc1 | -2.3 | -2.7 | 0.9 | 0.5 | 0.1
Cc1ccccc1N1C(S)=C(C#N)C(=O)NC1c1cccs1 (stereo not drawn) | nt | -3.7 | 14.3 | nt | +
C[C@H]1CN([C@@H](C)CO)C(=O)Cc2cc(NC(=O)CCCCCC(=O)Nc3ccccc3N)ccc2O[C@H]1CN(C)Cc1ccc(-c2ccccc2)cc1 | 0.6 | -9.2 | 142.3* | -2.4 | nt
COc1ccc(NC(=O)/C(Cl)=C(/Cl)S(=O)Cc2ccccc2)cn1 (stereo not drawn) | nt | 71.4* | nt | nt | 10.0
O=C(Nc1cccc(Cl)c1)N[C@H]1CC[C@H](CCNC(=O)C2CCCC2)O[C@H]1CO | 3.4 | 0.3 | -4.4 | 131.9* | nt
O=C(Nc1ccccc1)N1CCCCN2[C@H](C1)[C@H](c1ccc(Br)cc1)[C@@H]2CO | -1.3 | -7.8 | 94.6* | 4.8 | nt
COc1ccc(CNc2ncnc3cc(OC)c(OC)cc23)cc1 | nt | 7.2 | 111.3* | nt | -4.4
C=CCn1c(=O)c(C(=O)Nc2cccnc2)c(O)c2ccccc21 | nt | -8.8 | 96.2* | nt | 7.7
CCOC(=O)c1ccc(N=C2C(=S)N(c3ccc(C(=O)OCC)cc3)C(=N)N2/N=C/c2ccccc2)cc1 | nt | -2.6 | -11.3 | nt | 63.7*
Cn1c(CN2CCOCC2)nnc1SCC(N)=O | nt | -2.4 | 3.0 | nt | 2.0
O=C(/C=C/c1ccc(Cl)cc1)NCc1ccncc1 | nt | 11.8 | 0.8 | nt | 52.5*
SMILES | ERAP1 inh | PGC1a acetyl inh | Statin myotox sup | S100A4 inh HTS | Rtt109 HAT inh
CC(C)(C)OC(=O)N1CCC(C(=O)N[C@@H](Cc2ccccc2)C(=O)O)CC1 | nt | -1.3 | 114.6* | nt | -3.2
CCN1CCCC1CNC(=O)c1c(O)c2c([nH]c1=O)CCCC2 (stereo not drawn) | nt | 11.2 | 118.9* | nt | 1.9
O=C(CSc1nnnn1-c1cccc2c1CCCC2)N1CCCCC1 | nt | -2.8 | 105.0* | nt | nt
O=C(O)c1ccccc1NS(=O)(=O)c1cccc(-n2sc3ccccc3c2=O)c1 | 99.3* | 2.2 | ? | 1.5 | 152.7*
C[C@@H]1CN([C@H](C)CO)C(=O)c2cc(NS(C)(=O)=O)ccc2O[C@@H](C)CCCCO[C@H]1CN(C)C(=O)Nc1ccc2c(c1)OCO2 | -1.7 | 19.9 | nt | 6.1 | nt
O=C(NCc1ccncn1)[C@@H]1[C@@H](CO)[C@@H]2Cn3c(cccc3=O)[C@H]1N2CC1CC1 | -1.5 | nt | -3.4 | 1.7 | nt
COc1cc(NC(=O)Cc2cccc3ccccc23)c(C(=O)O)cc1OC | 7.3 | nt | 82.9* | -3.3 | -15.4
O=C(O)CN1C(=O)C2(OCCO2)c2cc(Br)ccc21 | 1.4 | 2.0 | nt | -1.5 | -1.0
COCCN=C1N[C@@H](c2ccccc2)C(C(=O)OC)=C(C)N1Cc1ccccc1 | -2.2 | -1.4 | 110.1* | 0.2 | 2.1
O=C(NC1CCCCCC1)c1c2c(nc3ccccc13)CCN(Cc1ccccc1)C2 | nt | nt | nt | nt | 8.6
CC1CN(C(=O)N[C@@H](Cc2ccccc2)C(=O)O)CC(C)O1 (stereo partly drawn) | nt | -19.1 | 85.9* | nt | 0.5
O=C(COn1nnc2ccc(Cl)cc21)NC12CC3CC(CC(C3)C1)C2 | nt | 84.7* | nt | nt | 4.2
c1cncc(Oc2cccc(Oc3cccnc3)c2)c1 | nt | -7.1 | 107.7* | nt | -8.2
COc1cccc2c1C(=O)c1c(O)c3c(c(O)c1C2=O)CC(O)(C(C)=O)CC3OC1CC(O)C(O)C(C)O1 (stereo not drawn) | 31.8* | -5.5 | nt | + | 2.3
CCC(=O)N1CCCCN2[C@H](CO)[C@H](c3ccc(/C=C/c4ccccc4)cc3)[C@H]2C1 | 0.9 | -8.3 | nt | -6.1 | nt
Cc1ccccc1S(=O)(=O)N1CC[C@@H]2[C@@H](CO)Nc3ccc(-c4cccc(F)c4)cc3[C@@H]21 | -2.2 | -4.2 | -12.8 | 6.5 | nt
Cc1ccc(-c2cc(C(F)F)n3ncc(C(=O)Nc4c(C)nn(Cc5c(Cl)cccc5Cl)c4C)c3n2)cc1 | nt | 59.1 | -36.1 | nt | -4.2
Cn1c(=O)cc(Nc2ccccc2)[nH]c1=O | 0.4 | 0.2 | 1.6 | 11.7 | -2.8
O=C(N[C@@H]1CC[C@H](CCn2cc(C3(O)CCCC3)nn2)O[C@@H]1CO)C1CCCC1 | 1.6 | 10.3 | -5.2 | 0.7 | nt
CSc1cc(-c2ccc(Cl)cc2)c(C(=O)N2CCCC2)s1 | nt | -18.9 | 126.0* | nt | 15.9
CCCC#Cc1cnc2c(c1)C(=O)N([C@@H](C)CO)C[C@@H](C)[C@@H](CN(C)C(=O)C1CCCCC1)O2 | nt | -3.4 | 38.0 | nt | nt
CC(C)(C)c1cc[n+](-c2nc([O-])sc2C=O)cc1 | 5.6 | nt | nt | -0.9 | nt
Cn1c(SCC(=O)NC2CCCCC2)nnc1-c1ccncc1 | 2.3 | nt | 0.9 | -1.1 | 2.7
COc1ccc(S(=O)(=O)N2CCN(c3ccc4nnc(-c5ccccc5)n4n3)CC2)cc1 | 4.2 | -9.3 | 111.0* | -3.8 | -19.5
